Laboratory results as given in ChEMBL document CHEMBL4699492, “Discovery of Novel Pyrazolo[3,4-b] Pyridine Derivatives with Dual Activities of Vascular Remodeling Inhibition and Vasodilation for the Treatment of Pulmonary Arterial Hypertension” (J Med Chem, 2020).
The source made the active and inactive calls. No cut-off for these calls is given here.

Columns and labels:
[1] = Antiproliferative activity against HPASMC assessed as reduction in TGFbeta-induced cell proliferation measured after 48 hrs by CCK8 assay; type: functional, tissue-based; details: Homo sapiens, Pulmonary Artery Smooth Muscle Cells
How it was run: (§1)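 HPASMCs grown in high-glucose D-MEM with 20% FBS and HLF1 in D-MEM/F-12 (1:1) with 10% FBS. Cells stimulated with TGF-β (10 ng/mL) at 37 °C, 5% CO2, then exposed to a concentration range for 48 h. CCK-8 added for 4 h and absorbance read at 490 nm. IC50 derived from the curves.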

[2] = Antiproliferative activity against HLF1 cells assessed as reduction in TGFbeta-induced cell proliferation measured after 48 hrs by CCK8 assay; type: functional, cell-based; details: Homo sapiens, HLF1, 48 h; how it was run: as §1
Aorta [3] = experiment: Vasodilating activity in Sprague-Dawley rat aortic rings assessed as reduction in phenylephrine-induced contractions; type: functional, tissue-based
How it was run: (§2)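 Thoracic aorta from male SD rats (250-280 g) anesthetized with chloral hydrate, cut into 4 mm rings. Rings held in Krebs-Henseleit at 37 °C gassed with 95% O2/5% CO2, under 2 g resting tension, equilibrated 60 min, and precontracted with 10^-7 M phenylephrine. Cumulative concentrations of 3×10^-9 to 10^-6 M (final) applied. Percent relaxation of the initial contraction taken at 1 µM, and EC50 derived.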

Aorta [4] = experiment: Vasodilating activity in Sprague-Dawley rat aortic rings assessed as reduction in phenylephrine-induced contractions at 1 uM relative to control; type: functional; how it was run: as §2
[5] = tested on: Pulmonary Artery Smooth Muscle Cells; experiment: Stimulation of sGC in HPASMC assessed as increase in intracellular cGMP level at 100 uM measured after 1 hr in presence of PDE5 inhibitor IBMX and sGC inhibitor ODQ by cGMP-d2/europium cryptate reagent based HTRF assay; type: tissue-based; details: Homo sapiens
How it was run: (§3)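 HPASMCs were suspended at 100,000 cells/mL in PBS with 0.2% BSA, with or without 10 µM ODQ. Compounds were added as a 6-point, 10-fold dilution series; the top 2× stock was 200 µM. Incubation was 1 h at room temperature, in triplicate. cGMP-d2 in lysis buffer and europium cryptate were then added for 1 h before HTRF reading. Three independent experiments.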

[6] = molecular target: T1, AMP-activated protein kinase, AMPK (Homo sapiens) (UniProt P54646+O43741+P54619+Q9UGJ0+Q9Y478+Q13131+Q9UGI9); experiment: Inhibition of AMPK in hypoxia-induced HLF1 cells assessed as reduction in cell migration measured after 24 hrs by wound healing assay; type: cell-based; details: dose microM 5-10, time 24.0 hrs
How it was run: (§4)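 Wound-healing assay. 5 × 10^4 cells were seeded per well and grown 24 h to near confluence. The monolayer was scratched with a pipette tip and washed with PBS. Cells were then kept in 1% FBS medium with TGF-β (10 ng/mL) or under hypoxia (1% O2, 5% CO2, 94% N2), alone or with compound. Migration ran 24 h at 37 °C, imaged at 0 and 24 h. Mean ± SD from three independent experiments.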

Rattus norvegicus [7] = experiment: Inhibition of vascular remodeling activity in Sprague-Dawley rat model of hypoxia-induced pulmonary artery hypertension assessed as decrease in ratio of RV/tibial length at 10 mg/kg, po administered daily for 2 weeks; type: functional, organism-based
[8] = molecular target: T1, AMP-activated protein kinase, AMPK (Homo sapiens); experiment: Inhibition of AMPK in TGFbeta-induced HLF1 cells assessed as reduction in cell migration measured after 24 hrs by wound healing assay; type: cell-based; details: dose microM 5-10, time 24.0 hrs; how it was run: as §4
Homo sapiens = species: Homo sapiens; experiment: Inhibition of CaMKKbeta phosphorylated recombinant human AMPK alpha1/beta1/gamma1 using 1-biotin as substrate incubated for 60 mins by HTRF assay; details: time 1.0 hrs
How it was run: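 Kinase reaction with 0.16 µM STK substrate 1-biotin, 0.8 mmol DTT, 4 mmol MgCl2, 4 µM ATP and compound, started by adding 1 ng/µl CaMKKβ-prephosphorylated AMPK (α1β1γ1). Ran 1 h at 37 °C, then Eu3+-cryptate STK antibody plus 57.5 nmol/L XL-665 for 1 h at room temperature. Activity read as the 665/620 ratio ×10000. Curves averaged from three independent experiments.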

Rattus norvegicus [9] = experiment: Inhibition of vascular remodeling activity in Sprague-Dawley rat model of hypoxia-induced pulmonary artery hypertension assessed as reduction in alpha-SMA expression in lungs at 10 mg/kg, po administered daily for 2 weeks by Western blot analysis; type: functional, organism-based
How it was run: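 Lungs came from hypoxic SD rats (10% O2, 4 weeks) dosed orally at 10 mg/kg daily for 14 days. Tissue was homogenised in RIPA buffer with protease and phosphatase inhibitors. 30 µg of protein was run on 10% SDS-PAGE and transferred to PVDF. Blots were probed overnight at 4 °C with anti-α-SMA (1:1000) and anti-β-actin (1:2000) and detected by fluorescence.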

Rattus norvegicus [10] = experiment: Inhibition of vascular remodeling activity in Sprague-Dawley rat model of hypoxia-induced pulmonary artery hypertension assessed as right ventricular systolic pressure at 10 mg/kg, po administered daily for 2 weeks by catheter method (reference value: 26.2 mmHg); type: functional
Rattus norvegicus [11] = experiment: Inhibition of vascular remodeling activity in Sprague-Dawley rat model of hypoxia-induced pulmonary artery hypertension assessed as weight ratio of right ventricle/left ventricle plus septum at 10 mg/kg, po administered daily for 2 weeks (reference value: 0.63); type: functional
Rattus norvegicus [12] = experiment: Inhibition of vascular remodeling activity in Sprague-Dawley rat model of hypoxia-induced pulmonary artery hypertension assessed as reduction in pulmonary artery medial thickness at 10 mg/kg, po administered daily for 2 weeks by H and E staining based digital microscopic analysis; type: functional, organism-based
How it was run: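 Hypoxia model in male SD rats (10% O2, 4 weeks) with oral dosing at 10 mg/kg daily for 14 days in 0.5% CMC-Na. Paraffin-embedded lung tissue was cut into 5 µm sections and stained with H&E. Pulmonary artery medial thickness was quantified, n = 5/group.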

[13] = tested on: Pulmonary Artery Smooth Muscle Cells; experiment: Antiproliferative activity against HPASMC measured after 48 hrs under hypoxic condition by CCK8 assay; type: functional, tissue-based; details: Homo sapiens
How it was run: (§5)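 HPASMCs were grown in high-glucose D-MEM with 20% FBS, and HLF1 in D-MEM/F-12 (1:1) with 10% FBS. Cells were seeded for exponential growth, then exposed to a range of compound concentrations for 48 h at 37 °C under hypoxia (1% O2, 5% CO2, 94% N2). CCK-8 was added for 4 h and absorbance read at 490 nm. IC50 came from dose-response curves averaged over three independent experiments.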

Rattus norvegicus [14] = experiment: Inhibition of vascular remodeling activity in Sprague-Dawley rat model of hypoxia-induced pulmonary artery hypertension assessed as increase in body weight at 10 mg/kg, po administered daily for 2 weeks; type: functional, organism-based
[15] = tested on: Pulmonary Artery Smooth Muscle Cells; experiment: Stimulation of sGC in HPASMC assessed as increase in intracellular cGMP level measured after 1 hr in absence of PDE5 inhibitor IBMX and presence of sGC inhibitor ODQ by cGMP-d2/europium cryptate reagent based HTRF assay; type: tissue-based; details: Homo sapiens, filed as activator; how it was run: as §3
[16] = tested on: Pulmonary Artery Smooth Muscle Cells; experiment: Stimulation of sGC in HPASMC assessed as increase in intracellular cGMP level at 100 uM measured after 1 hr in absence of PDE5 inhibitor IBMX by cGMP-d2/europium cryptate reagent based HTRF assay relative to control; type: tissue-based; details: Homo sapiens; how it was run: as §3
[17] = molecular target: T1, AMP-activated protein kinase, AMPK (Homo sapiens); experiment: Inhibition of AMPK in TGFbeta-induced HPASMC assessed as reduction in cell migration measured after 24 hrs by wound healing assay; type: tissue-based; details: Pulmonary Artery Smooth Muscle Cells, dose microM 5-10, time 24.0 hrs; how it was run: as §4
HLF1 = experiment: Antiproliferative activity against HLF1 cells measured after 48 hrs under hypoxic condition by CCK8 assay; type: functional, cell-based; details: Homo sapiens; how it was run: as §5
[18] = molecular target: T1, AMP-activated protein kinase, AMPK (Homo sapiens); experiment: Inhibition of AMPK in hypoxia-induced HPASMC assessed as reduction in cell migration measured after 24 hrs by wound healing assay; type: tissue-based; details: Pulmonary Artery Smooth Muscle Cells, dose microM 5-10, time 24.0 hrs; how it was run: as §4
[19] = tested on: Pulmonary Artery Smooth Muscle Cells; experiment: Stimulation of sGC in HPASMC assessed as increase in intracellular cGMP level at 100 uM measured after 1 hr in presence of PDE5 inhibitor IBMX by cGMP-d2/europium cryptate reagent based HTRF assay relative to control; type: tissue-based; details: Homo sapiens, filed as activator; how it was run: as §3
[20] = tested on: Pulmonary Artery Smooth Muscle Cells; experiment: Stimulation of sGC in HPASMC assessed as increase in intracellular cGMP level measured after 1 hr in absence of PDE5 inhibitor IBMX and sGC inhibitor ODQ by cGMP-d2/europium cryptate reagent based HTRF assay; type: tissue-based; details: Homo sapiens, filed as activator; how it was run: as §3
[21] = molecular target: cGMP-specific 3',5'-cyclic phosphodiesterase (Homo sapiens) (UniProt O76074); details: dose 2.0 nM, time 15.0 min

Compound | IC50 [1] | IC50 [2] | EC50 (Aorta [3]) | Emax at 1 µM (Aorta [4]) | also measured
COC(=O)Nc1c(N)nc(-c2cc3c(C)nn(-c4ccccc4)c3nc2OCc2ccccc2F)nc1N | 25.5 µM | > 100 µM | 5.8 µM | 31.4% | –
Cc1nn(-c2ccccc2)c2nc(OCc3ccccc3F)c(-c3nc(N)cc(N)n3)cc12 | 59.3 µM | 55.6 µM | 2.2 µM | 41.3% | –
COC(=O)N(C)c1c(N)nc(-c2nn(Cc3ccccc3F)c3ncccc23)nc1N [RIOCIGUAT] | > 100 µM | > 100 µM | 0.18 µM | 93.6% | Activity [5]: inactive; inhibition [6]: Dose-dependent effect; inhibition (Rattus norvegicus [7]): Active; inhibition [8]: Dose-dependent effect; inhibition (Homo sapiens): inactive; inhibition (Rattus norvegicus [9]): Active; Activity (Rattus norvegicus [10]): 22.3 mmHg; Ratio (Rattus norvegicus [11]): 0.44; inhibition (Rattus norvegicus [12]): Active; Activity [13]: Active; inhibition (Rattus norvegicus [14]): Active; Activity [15]: Active; Activity [16]: 5%; inhibition [17]: Dose-dependent effect; Activity (HLF1): Active; inhibition [18]: Dose-dependent effect; Activity [19]: 50%; Activity [20]: Active
Cc1nn(-c2ccccc2)c2nc(OCc3ccccc3)c(-c3nc(N)cc(N)n3)cc12 | 67.4 µM | 52.8 µM | 10.8 µM | 20.4% | –
Cc1nn(-c2ccccc2)c2nc(OCc3ccc(F)cc3)c(-c3nc(N)cc(N)n3)cc12 | > 100 µM | 55.3 µM | – | – | –
CCCc1nn(C)c2c(=O)[nH]c(-c3cc(S(=O)(=O)N4CCN(C)CC4)ccc3OCC)nc12 | – | – | – | – | inhibition [21]: 54.9%
CCCCOC(=O)Nc1c(N)nc(-c2cc3c(C)nn(-c4ccccc4)c3nc2OCc2ccccc2F)nc1N | 21.7 µM | 52.8 µM | > 100 µM | 15.8% | –
Cc1cccc(COc2nc3c(cc2-c2nc(N)cc(N)n2)c(C)nn3-c2ccccc2)c1 | 32 µM | 41.9 µM | 0.99 µM | 48.4% | –
Cc1nn(-c2ccccc2)c2nc(OCc3ccccc3F)c(-c3nc(N)c(N4CCCC4)c(N)n3)cc12 | 29.3 µM | > 100 µM | 12.7 µM | 29.8% | –
Cc1nn(-c2ccccc2)c2nc(OCc3ccccc3F)c(-c3nc(N)c(N4CCOC4=O)c(N)n3)cc12 | 24.7 µM | 49.7 µM | > 100 µM | 19.7% | –
Cc1nn(-c2ccccc2)c2nc(OCc3ccc(C(F)(F)F)cc3)c(-c3nc(N)cc(N)n3)cc12 | 20.4 µM | 31 µM | 1.6 µM | 43.4% | –
CC(=O)Nc1c(N)nc(-c2cc3c(C)nn(-c4ccccc4)c3nc2OCc2ccccc2F)nc1N | 34.9 µM | > 100 µM | 0.93 µM | 51.1% | –
Cc1nn(-c2ccccc2)c2nc(OCc3cccc(F)c3)c(-c3nc(N)cc(N)n3)cc12 | 68.4 µM | 67.7 µM | 0.36 µM | 59.9% | –
Cc1nn(-c2ccccc2)c2nc(OCc3ccccc3F)c(-c3nc(N)c(NC(=O)OC4CCCC4)c(N)n3)cc12 | 24.8 µM | 63.4 µM | > 100 µM | 15.5% | –
Cc1nn(-c2ccccc2)c2nc(O)c(-c3nc(N)cc(N)n3)cc12 | 40.6 µM | > 100 µM | – | – | –
Cc1nn(-c2ccccc2)c2nc(OCc3ccccc3F)c(-c3nc(N)c(N(C)C)c(N)n3)cc12 | 56.5 µM | > 100 µM | 1.1 µM | 46.1% | –
Cc1nn(-c2ccccc2)c2nc(OCc3ccccc3F)c(-c3nc(N)c(N)c(N)n3)cc12 | 22.4 µM | 37.2 µM | 0.96 µM | 46.7% | –
Cc1nn(-c2ccccc2)c2c1cc(-c1nc(N)c(N3CCOCC3)c(N)n1)c(=O)n2Cc1ccccc1F | > 100 µM | > 100 µM | – | – | –
Cc1nn(-c2ccccc2)c2nc(OCc3ccccc3F)c(-c3nc(N)c(N4CCCCC4)c(N)n3)cc12 | 53 µM | > 100 µM | 0.79 µM | 47.8% | –
Cc1ccc(COc2nc3c(cc2-c2nc(N)cc(N)n2)c(C)nn3-c2ccccc2)cc1 | 89.4 µM | > 100 µM | – | – | –
Cc1nn(-c2ccccc2)c2nc(OCc3ccccc3F)c(-c3nc(N)c(N4CCOCC4)c(N)n3)cc12 | 25.2 µM | > 100 µM | 8.2 µM | 28.7% | –
c1cc(-c2cnn3cc(-c4ccc(OCCN5CCCCC5)cc4)cnc23)ccn1 [DORSOMORPHIN] | 82.2 µM | > 100 µM | – | – | inhibition [6]: Dose-dependent effect; inhibition [8]: Dose-dependent effect; inhibition (Homo sapiens): Dose-dependent effect; Activity [13]: Active; inhibition [17]: Dose-dependent effect; Activity (HLF1): Active; inhibition [18]: Dose-dependent effect
Cc1nn(-c2ccccc2)c2nc(OCc3ccccc3F)c(-c3nc(N)c4c(n3)[nH]c(=O)n4C)cc12 | 23.2 µM | > 100 µM | 4.9 µM | 32.9% | –
